Legend:
[1] = solubility in Matrigel compared to aqueous media; format: physicochemical
human VEGFR-1 [2] = experiment: FLISA binding assay, NRP-1 to VEGFR-1; conditions: human NRP-1; peptide 100 μg/ml; FLISA, duplicate wells
Procedure, shortened: (§1)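 Human VEGFR-1 extracellular domain coated at 200 ng per well in PBS overnight at 4°C, then blocked with Odyssey blocking buffer. Wells incubated with NRP-1 or NRP-2 in PBS with 10% (v/v) DMSO and 10% blocking buffer, with or without peptide (100 μg/ml). Bound NRP detected with goat anti-NRP-1 or anti-NRP-2 serum (1:100), then IRDye 680LT anti-goat, by infrared scanning. Duplicate wells; ANOVA with Tukey.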

[3] = system: IgD2 domain from human VEGFR-3; experiment: VEGF-C binding to recombinant VEGFR-3 IgD2; conditions: synthetic peptide added; FLISA, duplicate wells
[4] = presence in the vitreous humor after topical application; format: in vivo; conditions: applied topically
human FGFR-1 = experiment: growth factor binding assay; conditions: FGF-1 20 ng/ml; peptide 100 μg/ml; FLISA, duplicate wells
Procedure, shortened: (§2)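 Human FGFR-1 or PDGFR-β coated at 200 ng per well in PBS overnight at 4°C and blocked. Wells incubated with human FGF-1 or PDGF-BB (each 20 ng/ml) in PBS with 10% (v/v) DMSO and 10% blocking buffer, with or without peptide (100 μg/ml). Bound ligand detected with goat antiserum (1:200), then IRDye 680LT anti-goat, by infrared fluorescence. Duplicate wells; ANOVA with Tukey.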

human PDGFR-β = experiment: growth factor binding assay; conditions: PDGF-BB 20 ng/ml; peptide 100 μg/ml; FLISA, duplicate wells
Procedure, shortened: as §2

[5] = system: IgD2-3 domains from human VEGFR-3; experiment: VEGF-C binding to recombinant VEGFR-3 IgD2-3; conditions: synthetic peptide added; FLISA, duplicate wells
human VEGFR-1 [6] = experiment: FLISA binding assay, NRP-2 to VEGFR-1; conditions: rat NRP-2; peptide 100 μg/ml; FLISA, duplicate wells
Procedure, shortened: as §1

- effect on NRP-1 interaction with VEGFR-1 (human VEGFR-1 [2]): not affected by peptide PCAIWF or WVCSGG
- effect on binding of basic human FGF to FGFR-1α (human FGFR-1): no effect
- effect on binding of PDGF-BB to PDGFR-β (human PDGFR-β): no effect
- effect on NRP-2 interaction with VEGFR-1 (human VEGFR-1 [6]): not affected by peptide PCAIWF or WVCSGG
Substance: WVCSGG
- solubility in Matrigel [1]: fairly soluble in Matrigel compared to aqueous media
- inhibition of VEGF-C binding to IgD2 [3]: both prevented binding of VEGF-C to IgD2 and IgD2-3
- presence in the vitreous humor after topical application [4]: not found in the vitreous humor if applied topically to the retina
- inhibition of VEGF-C binding to IgD2-3 [5]: both prevented binding of VEGF-C to IgD2 and IgD2-3

Source: PMC5091360 (Science Advances, 2016)
